Data from PubChem BioAssay.
Active and inactive are the calls of the source.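 How the source made its calls, unless noted: active means duplicate-averaged activation above buffer control mean plus 5 SD of those controls; inactive means the rest.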

Tests used:
[1] = thallium flux activation in parental CHO cells, counter-screen for KCNQ1 potentiator project (AID 493006); conditions: parental CHO-K1 cells, FluxOR thallium flux, at 10 µM; active compounds read high
In short: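 Material: parental CHO-K1 cells, FluxOR dye-loaded; Also added: Potassium/thallium depolarization pulse; Schedule: overnight 37 °C plating, 90 min dye, 20 min dark compound; Signal: kinetic FluxOR fluorescence, 10 s baseline, 110 s after stimulus.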

[2] = biological target: Potassium voltage-gated channel subfamily KQT member 1 (Homo sapiens) (UniProt P51787); test: KCNQ1 potassium channel potentiators, confirmation, FluxOR thallium flux, CHO cells, duplicates (AID 493007;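 active means potentiation averaged over duplicate wells exceeding buffer-only control mean by more than 3 SD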;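 on outcome: cells depolarized by a potassium plus thallium sulfate stimulus after compound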); conditions: KCNQ1 cell line, FluxOR thallium flux fluorescence, at 10 µM; active compounds read high, % of reference activator effect, buffer zero
Chain of Potassium voltage-gated channel subfamily KQT member 1 (Homo sapiens) (P51787 whole entry, looked up): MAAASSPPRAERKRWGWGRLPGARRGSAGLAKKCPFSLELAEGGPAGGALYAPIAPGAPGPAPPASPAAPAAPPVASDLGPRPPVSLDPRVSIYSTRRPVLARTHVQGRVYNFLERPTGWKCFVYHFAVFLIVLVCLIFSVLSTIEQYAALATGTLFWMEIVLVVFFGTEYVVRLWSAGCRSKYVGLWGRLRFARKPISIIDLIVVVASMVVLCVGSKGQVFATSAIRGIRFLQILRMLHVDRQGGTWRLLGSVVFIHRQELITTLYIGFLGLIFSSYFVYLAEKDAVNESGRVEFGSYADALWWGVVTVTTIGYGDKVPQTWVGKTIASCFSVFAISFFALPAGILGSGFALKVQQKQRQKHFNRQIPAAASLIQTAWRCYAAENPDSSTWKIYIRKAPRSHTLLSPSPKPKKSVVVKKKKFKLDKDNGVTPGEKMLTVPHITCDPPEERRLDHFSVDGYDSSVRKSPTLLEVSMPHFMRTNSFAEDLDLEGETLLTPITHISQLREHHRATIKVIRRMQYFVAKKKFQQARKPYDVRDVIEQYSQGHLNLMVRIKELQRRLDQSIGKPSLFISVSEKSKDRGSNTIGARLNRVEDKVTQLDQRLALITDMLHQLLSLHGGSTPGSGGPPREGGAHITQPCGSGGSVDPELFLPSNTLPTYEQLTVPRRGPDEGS
In short: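 System: KCNQ1-expressing CHO cell line; technique: kinetic thallium influx fluorescence with FluxOR dye, 10 s baseline, 110 s post-stimulus; timing: dye 90 min then compound 20 min, both at room temperature; controls: buffer-only wells as 0% and R-L3 activator as 100%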

[3] = biological target: Potassium voltage-gated channel subfamily KQT member 2 (Rattus norvegicus) (UniProt O88943); test: rat KCNQ2 channel potentiation, selectivity assay for KCNQ1 potentiator project, KCNQ2-CHO-K1 cells (AID 493009;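 active means mean duplicate potentiation above the buffer control mean plus 5 SD of buffer wells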;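 further: assay conditions were tuned for KCNQ1 rather than KCNQ2 modulators; signal is max minus min fluorescence divided by baseline after thallium stimulus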); conditions: FluxOR thallium flux fluorescence, at 10 µM; active compounds read high, scaled: buffer 0, activator control 100
Chain of Potassium voltage-gated channel subfamily KQT member 2 (Rattus norvegicus) (O88943 whole entry, looked up): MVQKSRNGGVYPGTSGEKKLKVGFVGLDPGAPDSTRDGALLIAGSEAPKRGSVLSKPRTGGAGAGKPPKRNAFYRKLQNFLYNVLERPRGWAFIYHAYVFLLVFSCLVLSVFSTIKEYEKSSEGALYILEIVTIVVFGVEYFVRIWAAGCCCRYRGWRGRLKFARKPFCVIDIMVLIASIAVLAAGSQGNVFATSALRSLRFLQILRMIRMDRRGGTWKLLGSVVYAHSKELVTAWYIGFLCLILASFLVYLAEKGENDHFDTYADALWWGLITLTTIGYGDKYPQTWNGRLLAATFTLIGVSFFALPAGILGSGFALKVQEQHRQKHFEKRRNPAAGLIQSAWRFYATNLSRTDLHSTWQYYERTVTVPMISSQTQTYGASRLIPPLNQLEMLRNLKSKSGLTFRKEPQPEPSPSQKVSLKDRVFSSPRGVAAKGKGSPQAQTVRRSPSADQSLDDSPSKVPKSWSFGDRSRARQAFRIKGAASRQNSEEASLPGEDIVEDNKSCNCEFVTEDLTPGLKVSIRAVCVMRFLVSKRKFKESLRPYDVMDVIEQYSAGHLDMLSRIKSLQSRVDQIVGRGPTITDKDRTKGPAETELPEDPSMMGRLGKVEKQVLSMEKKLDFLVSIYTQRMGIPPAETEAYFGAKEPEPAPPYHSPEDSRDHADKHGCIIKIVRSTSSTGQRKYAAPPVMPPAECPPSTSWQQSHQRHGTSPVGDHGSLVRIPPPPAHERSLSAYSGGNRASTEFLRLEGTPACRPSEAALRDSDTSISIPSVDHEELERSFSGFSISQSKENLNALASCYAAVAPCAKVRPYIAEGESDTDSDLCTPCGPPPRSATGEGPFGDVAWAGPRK

[4] = biological target: Potassium voltage-gated channel subfamily KQT member 1 (Homo sapiens) (UniProt P51787); test: KCNQ1 channel current potentiators, confirmation, orthogonal assay for KCNQ1 potentiator project, IonWorks patch clamp, KCNQ1-CHO cells (AID 493184;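 active means current rise at least 3 SD above the untreated control mean in each of two repeat wells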;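 on current potentiation: percent change of the same well's current before compound addition so 0% = no change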); conditions: automated patch clamp current, at 10 µM; active compounds read high
In short: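 Test system: KCNQ1-expressing CHO cells. Medium: pH 7.4 external bath. Probe or stimulus: voltage step from -90 mV holding to +40 mV, 2,000 ms. Compound: 10 µM final, single point. Detection: automated perforated-patch electrophysiology. Read-out: percent current increase versus pre-compound level. Repeats: two replicates.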

[5] = biological target: Potassium voltage-gated channel subfamily E member 1 (Homo sapiens) + Potassium voltage-gated channel subfamily KQT member 1 (Homo sapiens) (UniProt P15382+P51787); test: KCNQ1/KCNE1 complex potentiators, confirmation, selectivity assay for KCNQ1 potentiator project, thallium flux, CHO-K1 KCNQ1/E1 cells (AID 493186;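 active means mean duplicate activation above the buffer control mean plus 5 SD of those controls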); conditions: FluxOR thallium flux, at 10 µM; active compounds read high
Chain of Potassium voltage-gated channel subfamily E member 1 (Homo sapiens) + Potassium voltage-gated channel subfamily KQT member 1 (Homo sapiens) (P51787 whole entry, looked up): as the sequence (P51787 whole entry, looked up) above
In short: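 Material: CHO-K1 cells with KCNQ1/E1 / Timing: dye 90 min, compound 20 min, room temperature / Technique: kinetic thallium-sensitive FluxOR dye fluorescence / Read-out: percent activation scaled between buffer and R-L3 ratio signals / Replicates: tested in duplicate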

COC(=O)C1=C(C)N(c2ccc(F)c(Cl)c2)C(=O)C1
inactive: outcome [1] | outcome [2] | outcome [3] | outcome [4] | outcome [5]

COc1cc(NC(=S)N2CCC(C(O)(c3ccccc3)c3ccccc3)CC2)cc(OC)c1
inactive: outcome [1] | outcome [4] | outcome [5]
active: potentiation [2] 20.5% | potentiation [3] 156%

CCOC(=O)c1cc2c(C)n(-c3ccc(C)cc3)c(C)c2ccc1=O
active: potentiation [2] 19.5%
inactive: outcome [1] | outcome [3] | outcome [4] | outcome [5]

CNCC/C=C1/c2ccccc2CSc2ccccc21
inactive: outcome [1] | outcome [2] | outcome [3] | outcome [4] | outcome [5]

O=C(NC(=S)Nc1ccc2c(c1)OCCO2)c1cccc2ccccc12
inactive: outcome [1] | outcome [2] | outcome [3] | outcome [4] | outcome [5]

CCCOc1ccc(C(=O)NNC(=S)NC(=O)c2cc(-c3ccccc3)nc3ccccc23)cc1
active: potentiation [2] 23.5%
inactive: outcome [1] | outcome [3] | outcome [4] | outcome [5]

Cc1ccc(CCNC(=O)C2CC(c3cccc(F)c3)=NO2)cc1 (stereo not given)
inactive: outcome [1] | outcome [2] | outcome [3] | outcome [4] | outcome [5]

Cc1ccc(S(=O)(=O)/N=C(\N)Nc2nc(C)c3ccccc3n2)cc1
inactive: outcome [1] | outcome [2] | outcome [3] | outcome [4] | outcome [5]

CCCn1c(SCC(=O)Nc2ccccc2C(=O)OC)nc2c1c(=O)n(C)c(=O)n2C
inactive: outcome [1] | outcome [3] | outcome [4] | outcome [5]
active: potentiation [2] 120%

COC(=O)c1sc(NC(=S)NC(=O)c2ccccc2)nc1C
inactive: outcome [1] | outcome [2] | outcome [3] | outcome [4] | outcome [5]

Cc1onc(-c2ccccc2)c1C(=O)NC(=S)Nc1sc2c(c1C#N)CCCC2
inactive: outcome [1] | outcome [3] | outcome [4] | outcome [5]
active: potentiation [2] 31.5%

CCOC(=O)c1[nH]c2cc(OC)c(OC)cc2c1NC(=O)CN(C)C1CCCCC1
active: potentiation [2] 18%
inactive: outcome [1] | outcome [3] | outcome [4] | outcome [5]

CC(C)(C)c1ccc(-n2nc(C#N)c(Cl)cc2=O)cc1
inactive: outcome [1] | outcome [2] | outcome [3] | outcome [4] | outcome [5]

O=C(NCC1CCCO1)c1cccc(Oc2ccccc2)c1 (stereo not given)
inactive: outcome [1] | outcome [2] | outcome [3] | outcome [4] | outcome [5]

CCOC(=O)c1c(N)sc(C(C)=O)c1C
inactive: outcome [1] | outcome [2] | outcome [3] | outcome [4] | outcome [5]

O=C(NC(=S)Nc1ccc(Cl)cn1)c1cccs1
inactive: outcome [1] | outcome [2] | outcome [3] | outcome [4] | outcome [5]

O=C(NCC(c1cccs1)N1CCOCC1)C1CCN(S(=O)(=O)c2cccc(C(F)(F)F)c2)CC1 (stereo not given)
inactive: outcome [1] | outcome [2] | outcome [3] | outcome [4] | outcome [5]

O=C(N1CCCCC1)N1CCN(C(=O)N2CCCCC2)CC1
active: potentiation [2] 19%
inactive: outcome [1] | outcome [3] | outcome [4] | outcome [5]

Cc1ccc2cc(/C=N/NC(=O)CN3CCCCC3)c(Cl)nc2c1
inactive: outcome [1] | outcome [2] | outcome [3] | outcome [4] | outcome [5]

COc1ccc(OCC(=O)NC(=S)NNC(=O)COc2ccc(Br)cc2Cl)cc1
active: potentiation [2] 18.5%
inactive: outcome [1] | outcome [3] | outcome [4] | outcome [5]

C=CCNC(=S)NNC(=O)COc1c(Cl)cc(Cl)cc1Cl
inactive: outcome [1] | outcome [2] | outcome [3] | outcome [4] | outcome [5]

Cc1ccc(-c2noc(CNS(=O)(=O)c3ccccc3)n2)cc1
inactive: outcome [1] | outcome [2] | outcome [3] | outcome [4] | outcome [5]

O=c1oc2ccccc2c(Cl)c1CN1CCCCC1
inactive: outcome [1] | outcome [2] | outcome [3] | outcome [4] | outcome [5]

Cc1ccc(C)c(NC(=S)c2nc3ccccc3s2)c1
inactive: outcome [1] | outcome [4] | outcome [5]
active: potentiation [2] 104% | potentiation [3] 143%

Cc1cccc(C(=O)NN2C(=O)C3C(c4ccccc4)C=CC(c4ccccc4)C3C2=O)c1 (stereo not given)
inactive: outcome [1] | outcome [2] | outcome [3] | outcome [4] | outcome [5]

Cc1c(C(=O)Nc2ccc(F)cc2)oc2ccc(S(=O)(=O)N3CC(C)CC(C)C3)cc12 (stereo not given)
inactive: outcome [1] | outcome [2] | outcome [3] | outcome [4] | outcome [5]

CN(Cc1ccccc1)C(=S)NC(=O)c1ccccc1
active: potentiation [2] 21.5% | potentiation [3] 157%
inactive: outcome [1] | outcome [4] | outcome [5]

Cc1ccc(C(=O)NC(=S)N(C)C2CCCCC2)cc1Br
inactive: outcome [1] | outcome [4]
active: potentiation [2] 61% | potentiation [3] 159% | activation [5] 40.1%

CSc1ncc(C(=O)Nc2ccccc2Cl)c(C)n1
inactive: outcome [1] | outcome [2] | outcome [3] | outcome [4] | outcome [5]

CCOc1cc(CN2CCOCC2)cc(C(C)=O)c1
inactive: outcome [1] | outcome [3] | outcome [4] | outcome [5]
active: potentiation [2] 23.5%

C=CCn1c(O)c(N=NC(=S)Nc2ccc(OC)cc2)c2ccccc21
active: potentiation [2] 33.5%
inactive: outcome [1] | outcome [3] | outcome [4] | outcome [5]

CN1CCN(Cc2ccc(Sc3ccc(Cl)cc3)c([N+](=O)[O-])c2)CC1
inactive: outcome [1] | outcome [3] | outcome [4] | outcome [5]
active: potentiation [2] 17.5%

CCn1c(=S)sc2nc(C)sc21
inactive: outcome [1] | outcome [2] | outcome [3] | outcome [4] | outcome [5]

Cc1ccc(N(C(=O)Cn2nnc(-c3ccccc3F)n2)C(C(=O)NC2CCCC2)c2ccncc2)cc1 (stereo not given)
inactive: outcome [1] | outcome [2] | outcome [3] | outcome [4] | outcome [5]

CCOC(=O)c1c(C)nc2sc3c(=O)n(-c4ccc(OC)cc4)cnc3c2c1-c1ccc(OC)cc1
inactive: outcome [1] | outcome [2] | outcome [3] | outcome [4] | outcome [5]

Cc1ccc(-c2nnc(SCC(=O)N/N=C/c3ccccc3C(=O)O)n2-c2ccc(Cl)cc2)cc1
inactive: outcome [1] | outcome [2] | outcome [3] | outcome [4] | outcome [5]

CCOC(=O)C1CCCN(C(=O)Cn2sc3nc(C)cc(C)c3c2=O)C1 (stereo not given)
inactive: outcome [1] | outcome [2] | outcome [3] | outcome [4] | outcome [5]

CCCCc1ccc(-c2csc(/C(C#N)=C/c3ccco3)n2)cc1
active: potentiation [2] 132%
inactive: outcome [1] | outcome [3] | outcome [4] | outcome [5]

COc1ccc(-c2nonc2NC(=O)c2oc3ccccc3c2C)cc1OC
inactive: outcome [1] | outcome [2] | outcome [3] | outcome [4] | outcome [5]

Cn1cccc1/C=N/n1c(-c2ccc(Cl)cc2Cl)n[nH]c1=S
inactive: outcome [1] | outcome [2] | outcome [3] | outcome [4] | outcome [5]

O=C(CNc1ccc(Br)cc1)NNC1=NCCC1
inactive: outcome [1] | outcome [2] | outcome [4] | outcome [5]
active: potentiation [3] 142%

O=C(CSc1nnc(NC(=O)C2CCC2)s1)Nc1ccc(N2CCOCC2)cc1
inactive: outcome [1] | outcome [2] | outcome [3] | outcome [4] | outcome [5]

Cc1ccc(S(=O)(=O)N2CCN(C(=O)c3ccc(Br)o3)CC2)c(C)c1
inactive: outcome [1] | outcome [2] | outcome [3] | outcome [4] | outcome [5]

COc1ccc(C2SCC(=O)N2c2nc3ccccc3s2)cc1 (stereo not given)
active: current potentiation [4] 26.4%
inactive: outcome [1] | outcome [2] | outcome [3] | outcome [5]

C/C(=N\Nc1nc2ccccc2s1)c1ccc(Br)s1
inactive: outcome [1] | outcome [2] | outcome [3] | outcome [4] | outcome [5]

CNC(=O)CSc1nc2c(c(=O)n(C)c(=O)n2C)n1Cc1ccc(C)cc1
inactive: outcome [1] | outcome [2] | outcome [3] | outcome [4] | outcome [5]

Cc1ccc(OCC(=O)NNC(=S)NC(=O)C2CCCCC2)c(C)c1
inactive: outcome [1] | outcome [3] | outcome [4] | outcome [5]
active: potentiation [2] 26.5%

O=C(NC(=S)Nc1cccc([N+](=O)[O-])c1)c1ccco1
inactive: outcome [1] | outcome [2] | outcome [3] | outcome [4] | outcome [5]

CCN(CC)CCSc1nc2ccccc2c(=S)n1-c1ccccc1
inactive: outcome [1] | outcome [2] | outcome [3] | outcome [4] | outcome [5]

CCOC(=O)c1sc(NC(=S)NC(=O)c2ccccc2)nc1C
inactive: outcome [1] | outcome [2] | outcome [3] | outcome [4] | outcome [5]

CSc1nc(SCC(=O)O)c2sc3nc(-c4ccccc4)c4c(c3c2n1)CCC4
inactive: outcome [1] | outcome [3] | outcome [4] | outcome [5]
active: potentiation [2] 30%

CCCn1c(N)c(C(=O)CSc2nc3ccccc3c(=O)n2Cc2ccccc2)c(=O)[nH]c1=O
inactive: outcome [1] | outcome [2] | outcome [3] | outcome [4] | outcome [5]

CN(C)c1ccnc(N(Cc2ccccc2)Cc2ccccc2)c1C#N
inactive: outcome [1] | outcome [2] | outcome [3] | outcome [4] | outcome [5]

COc1cccc(/C=N/n2c(SC)nnc2-c2ccccc2)c1O
inactive: outcome [1] | outcome [2] | outcome [3] | outcome [4] | outcome [5]

O=C(NC(=S)Nc1ccccc1N1CCOCC1)c1ccc(-c2cc(Cl)ccc2Cl)o1
inactive: outcome [1] | outcome [2] | outcome [3] | outcome [4] | outcome [5]

COc1ccc(C(=O)NNC(=S)NC(=O)c2cc(-c3ccccc3)nc3ccccc23)cc1
inactive: outcome [1] | outcome [2] | outcome [3] | outcome [4] | outcome [5]

Cc1cc(C)c2c(=O)n(CC(=O)Nc3ccc(Cl)cc3)sc2n1
inactive: outcome [1] | outcome [3] | outcome [4] | outcome [5]
active: potentiation [2] 25%

S=C(Nc1ccc(Cl)cc1)c1nc2ccccc2s1
inactive: outcome [1] | outcome [3] | outcome [4]
active: potentiation [2] 47.5% | activation [5] 23.8%

Cc1ccc(C(=O)NC(=S)N2CCN(c3ccccc3F)CC2)cc1
inactive: outcome [1] | outcome [2] | outcome [3] | outcome [4] | outcome [5]

Cn1c(SCC(=O)NC2CC2)nnc1-c1cccs1
inactive: outcome [1] | outcome [2] | outcome [3] | outcome [4] | outcome [5]
